# From PubChem BioAssay
# MrgX1 ag: agonists of human MrgX1 receptor | MrgX1-HEK293 cells, Fluo-4 calcium fluorescence, agonist mode; active compounds read high | B-score at 10 µM | 310,000 compounds, 0.44% hits | AID 588627;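 active means calcium response B-score plate-corrected fluorescence ratio at least 3 library SD, with starting fluorescence B-score inside 5 SD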
# Target sequence (Q96LB2 whole entry, looked up): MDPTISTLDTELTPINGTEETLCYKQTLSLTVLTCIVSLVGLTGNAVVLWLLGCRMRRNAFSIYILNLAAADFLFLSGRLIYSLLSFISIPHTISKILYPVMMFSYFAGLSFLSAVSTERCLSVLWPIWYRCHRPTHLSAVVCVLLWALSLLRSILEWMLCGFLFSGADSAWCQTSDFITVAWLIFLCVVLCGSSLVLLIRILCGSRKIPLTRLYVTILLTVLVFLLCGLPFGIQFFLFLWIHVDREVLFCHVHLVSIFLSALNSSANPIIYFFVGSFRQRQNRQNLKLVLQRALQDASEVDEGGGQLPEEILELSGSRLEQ
#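 times = overnight plating, then 30 min 37 °C plus 30 min room-temperature dye loading | assay system = stable human MrgX1 HEK293 cell line | input = fifteen thousand cells per well | signal = kinetic calcium dye fluorescence, Fluo-4 NW | dosing = compound delivered in addition one of three | read-out = B-scored fluorescence response ratio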
# RGS4 pot: potentiators or activators of RGS4; HEK293 M3R/inducible RGS4, carbachol calcium flux Fluo4; active compounds read low; B-score at 10 µM; 310,000 compounds, 0.92% hits;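 active means B-score of the integrated calcium signal more than 4 SD below the library mean, with starting fluorescence not abnormally high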;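 further: negative B-score means reduced calcium response which marks RGS4 activation or potentiation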
#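 Detection: kinetic calcium fluorescence imaging with Fluo4-AM dye, 2 µM / Material: HEK293 cells with stable M3R and inducible RGS4 / Schedule: recording 10 s baseline at 1 Hz, 100 s post-agonist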
# MrgX1 PAM: human MrgX1 positive allosteric modulation, primary screen | 310,000 compounds, 0.63% hits | Q96LB2 | AID 588675 | MrgX1-HEK293, Fluo-4 calcium flux, FDSS; active compounds read high | B-score at 10 µM;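 active means plate-corrected calcium response at least 3 library SD above typical, normal starting fluorescence, not activating the receptor alone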;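 further: compound read alongside a low EC10 to EC30 dose of BAM8-22 agonist; peak minus trough fluorescence over baseline measured at the second addition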
# MrgX1 antagonist: human MrgX1 receptor antagonism, primary screen; B-score at 10 µM; MRGX1-HEK293 calcium flux, Fluo-4, BAM8-22 antagonism; active compounds read low; Q96LB2; 310,000 compounds, 1.3% hits;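 active means calcium-response B-score plate-corrected more than 3 library SD below zero, starting fluorescence within 5 deviations, no agonist response on first addition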;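 further: peak minus trough fluorescence over baseline after final BAM8-22 challenge near maximal dose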
# RGS4 block: human RGS4 inhibition. P49798. HEK293 M3R/RGS4 inducible, Fluo-4 calcium flux; active compounds read high; triggered by carbachol at its EC20. B-score at 10 µM. 310,000 compounds, 0.45% hits. AID 463165;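 active means B-score, a plate-corrected calcium signal, over three deviations above library mean, with baseline fluorescence within five deviations of library mean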;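 further: RGS4 expression induced by doxycycline in cells with stable M3 receptor; B-score is computed from the integrated fluorescence ratio over baseline after carbachol; higher B-score means a larger calcium signal and so more RGS4 inhibition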
# Target sequence (P49798 whole entry, looked up): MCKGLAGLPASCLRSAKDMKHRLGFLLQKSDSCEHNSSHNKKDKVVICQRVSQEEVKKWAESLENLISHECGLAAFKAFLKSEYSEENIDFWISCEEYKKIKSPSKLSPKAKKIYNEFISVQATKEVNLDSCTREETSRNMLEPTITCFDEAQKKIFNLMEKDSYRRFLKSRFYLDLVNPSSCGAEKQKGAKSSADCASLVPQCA
# Starred values were filed as active, the others as inactive; i = inactive; . = no result given. In the library only some 3.5% were active in any assay of this set; here they are far more common.
SMILES,MrgX1 ag,RGS4 pot,MrgX1 PAM,MrgX1 antagonist,RGS4 block
Cc1c(CCOC(=O)C23CC4CC(CC(C)(C4)C2)C3)sc[n+]1Cc1ccccc1,i,i,i,i,i
COc1cccc(CN(C(=O)c2ccc([N+](=O)[O-])cc2)C2CCS(=O)(=O)C2)c1 (stereo unspecified),i,i,i,i,i
O=C(OCC(=O)N(Cc1ccccc1)Cc1ccccc1)c1ccccc1NCCO,i,-9.29*,i,i,i
COc1ccc(NC(=O)NNC(=O)COc2ccc3cc(Br)ccc3c2)c(OC)c1,i,i,i,i,i
CC1=NN(c2ccc([N+](=O)[O-])cc2)C(=O)/C1=C\N(C)C,i,i,i,i,i
CC1(/[N+]([O-])=C/c2ccccc2F)CCCCC1=O (stereo unspecified),i,i,i,i,i
COc1ccc(CCNC(=O)c2cc3c(=O)n4ccccc4nc3n(C3CCCCC3)c2=N)cc1,i,-7.13*,i,i,i
COc1ccc2cc(/C=C3\SC(=S)NC3=O)c(N3CCOCC3)nc2c1,i,i,i,-6.92*,i
C=CCSC1=C(C#N)C2(CCCCC2)C(C#N)C(=O)N1 (stereo unspecified),i,i,i,-7.73*,i
O=C(Nc1ccc2nc3n(c(=O)c2c1)CCCC3)c1cncc(Br)c1,i,i,i,i,i
Cc1c(C)c2ccc(OCC(=O)N3CCN(C(=O)C4COc5ccccc5O4)CC3)cc2oc1=O (stereo unspecified),i,-7.25*,i,i,i
Cc1cc(C=C2C(=O)c3ccccc3C2=O)c(C)n1-c1cccc(C(=O)O)c1,i,i,10.1*,i,i
CCC(=O)N1CCN(c2ccc(NC(=O)c3cc4ccccc4o3)cc2Cl)CC1,i,-7.48*,i,i,i
O=c1cc(/N=C/c2coc3cc(Br)ccc3c2=O)[nH]c(=S)[nH]1,i,i,i,i,i
CCC(C)N(C(=O)CSc1nnc(COc2ccccc2F)n1N)C1CCS(=O)(=O)C1 (stereo unspecified),i,i,i,i,i
CC(=O)c1c(C)[nH]c(C(=O)Nc2cccc(C(F)(F)F)c2)c1C,i,i,i,i,i
Cc1csc(NC(=O)C2=NN(c3ccccc3)C(=O)CC2)n1,i,i,i,i,i
COc1ccccc1N(Cc1ccccc1)S(=O)(=O)c1cccc(C(=O)Nc2ccc(C)cn2)c1,i,i,i,i,i
O=[N+]([O-])c1ccc(S(=O)(=O)CC2CSc3nc4ccccc4n32)cc1 (stereo unspecified),i,i,i,-5*,i
C/C(=N\O)c1ccccc1C(=O)O,i,i,i,-6.25*,i
CCOc1ccc(NC(=O)CN(C)C(=O)c2cc(-c3ccc(OC)cc3)nc3ccccc23)cc1OCC,i,-8.01*,i,i,i
COc1ccc(C2=NOC(C(=O)NCCCn3ccnc3)C2)cc1 (stereo unspecified),i,i,i,i,i
O=C(COC(=O)c1cc([N+](=O)[O-])ccc1N1CCOCC1)Nc1ccc(Cl)cc1,i,i,i,-8.26*,i
O=C(Nn1cnc2ccccc2c1=O)C1CCCCC1,i,i,i,-7.53*,i
CCOc1cc(/C=C2/NC(=O)NC2=O)cc([N+](=O)[O-])c1O,i,i,i,-7.67*,i
SMILES,MrgX1 ag,RGS4 pot,MrgX1 PAM,MrgX1 antagonist,RGS4 block
NC(=O)c1cc(NC(=O)c2ccc(NS(=O)(=O)c3cccs3)cc2)cc(C(N)=O)c1,i,i,i,i,i
O=C(O)CCC1c2cc3c4cc2OC2Oc5cc6c(cc51)C(CCC(=O)O)c1cc5c7cc1OC(O6)c1cc6cc(c1)Oc1cc(cc(C(=O)O)c1)Oc1cc8cc(c1)C(Oc1cc(c(cc1C5CCC(=O)O)C3CCC(=O)O)OC(O4)c1cc(cc(c1)Oc1cc(cc(C(=O)O)c1)O8)Oc1cc(cc(C(=O)O)c1)Oc1cc(cc2c1)Oc1cc(cc(C(=O)O)c1)O6)O7 (stereo unspecified),29.3*,i,i,i,i
CCN(CC)C(=O)CN1CCN(Cc2ccc3c(c2)OCO3)CC1,i,i,i,i,i
C/C(=N/NC(=O)NC12CC3CC(CC(C3)C1)C2)c1ccccc1,i,i,i,i,i
COc1ccc2nc(N3CCCC(C(=O)NCCCN4C(C)CCCC4C)C3)sc2c1 (stereo unspecified),i,i,i,i,i
Cc1c(C=Nc2ccc(S(=O)(=O)CCO)cc2)c(O)[nH]c(=O)c1C#N,i,i,i,i,i
COc1cc2c(cc1OC)/C(=C/C(=O)c1ccc(OC)c([N+](=O)[O-])c1)NCC2,i,-7.29*,i,-4.58*,i
O=C(NC(=S)NNC(=O)c1ccccc1O)c1ccco1,30.2*,i,i,i,i
CCCCNc1c(-c2cccc(-c3ccc(OC)cc3)c2)nc2ccc(C)cn12,i,-7.8*,i,i,i
Cc1nn(C(C)C(=O)NCCCN2CCCC2)c(=O)c2nn(-c3ccccc3)c(C)c12 (stereo unspecified),i,i,i,i,i
N#CCC(=O)N1CCN(C=O)CC1,i,i,i,-5.53*,i
NS(=O)(=O)c1ccc(NC(=S)Nc2ccn(Cc3cccc4ccccc34)n2)cc1,i,i,i,i,i
O=C(Cn1nnc(-c2ccc([N+](=O)[O-])cc2)n1)NNC(=O)c1ccccc1,i,i,i,i,i
O=C(NCc1ccc(F)cc1)C(=O)NCC1CCCN1S(=O)(=O)c1ccccc1 (stereo unspecified),i,i,i,i,i
C[C@H]1[C@H](NC(=O)C(=NOC(C)(C)C(=O)O)c2csc(N)n2)C(=O)N1S(=O)(=O)O,i,.,i,i,.
CC(C)C(OC(=O)c1cc2sccc2n1C)C(=O)NCC1CCCO1 (stereo unspecified),i,i,i,i,i
O=C(c1ccccc1F)N1CCN(c2cccc(C(F)(F)F)c2)CC1,i,i,i,i,i
Cc1cccc(C(=O)Nc2ccc(C(=O)/C=C/c3ccncc3)cc2)c1,i,i,10.6*,i,i
COc1ccccc1NC(=O)C1CCN(S(C)(=O)=O)CC1,i,i,i,i,i
CC(C)(C)NC(=S)N/N=C\c1ccc(-c2ccc([N+](=O)[O-])cc2)o1,28.3*,i,i,i,i
CCCOc1ccc(C(=O)NNC(=S)NC(=O)CC)cc1,51.3*,i,i,i,i
